Results gathered from unrelated publications.
Each line is one published result; the experiments were not run side by side.
Target: Mitogen-activated protein kinase 11 (MAPK11, Homo sapiens, UniProt Q15759)

SMILES	effect on	mode	method	tested at	endpoint	result
C#Cc1cnc(Nc2ccnc(CO)c2)nc1Nc1ccccc1S(C)(=O)=NC#N (stereo not shown)	cell-free assay	–	–	1 µM	remaining signal	82%
CCCCC(=O)Nc1ccc(-c2ccc3ncn(CCC)c(=O)c3c2)cn1	binding	–	competition with immobilised ligand	0.5 µM	remaining binding	87%
Cc1ccc(NC(=O)c2ccnc(C(F)(F)F)c2)cc1-c1cc(OCCO)nc(N2CCOCC2)c1	binding	–	competition with immobilised ligand	1 µM	remaining binding	34%
CC#CC(=O)N1CCC[C@H]1c1nc(-c2ccc(C(=O)Nc3ccccn3)cc2)c2c(N)nccn12	enzyme activity	inhibitor	–	1 µM	inhibition	0%
CN1CCN(C(=O)c2ccc(NC(=O)Nc3ccc(N(C)c4ccnc(Nc5ccc(CS(C)(=O)=O)cc5)n4)cc3)cc2)CC1	binding	–	competition with immobilised ligand	1 µM	remaining binding	100%
C#Cc1cc(-c2cc(Nc3nc(N[C@@H](C)c4ccc(F)cn4)ncc3Cl)n[nH]2)ccc1C=O	enzyme activity	inhibitor	–	0.2 µM	inhibition	21.9%
N#Cc1ccc(NC(=O)Nc2ccccc2)cc1	cell-free assay	–	competition with immobilised ligand	25 µM	remaining binding	100%
C=CC(=O)N1CCC[C@@H](n2nc(-c3ccc(Oc4ccccc4)cc3)c3c(N)ncnc32)C1	enzyme activity	inhibitor	–	1 µM	inhibition	2%
Cc1cc(O)c(-c2ccc([C@@H](C)CN(C)C)cc2)c2c1[nH]c(=O)c1sccc12	enzyme activity	inhibitor	–	0.1 µM	inhibition	5.56%
CC(C)S(=O)(=O)c1ccc2nccc(Nc3ccc4sc(C5CCCC5)nc4c3)c2c1	enzyme activity	inhibitor	–	1 µM	activity vs control	108%
